Measured values from ChEMBL document CHEMBL1138854, “Synthesis and antitumor activity of guanylhydrazones from 6-(2,4-dichloro-5-nitrophenyl)imidazo[2,1-b]thiazoles and 6-pyridylimidazo[2,1-b]thiazoles(1)” (2006).

Tests used:
[1] = Antitumor activity against prostate cell lines of the NCI60 panel; format: functional; conditions: Homo sapiens; for TGI: read-out: pTGI (converted)
In short: (§1)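 Run by NCI in the 60-cell-line panel (details in Supporting Information). Highest concentration 10^-4 M unless noted (one case 10-2.6 M). Values expressed as -log molar concentration giving 50% growth inhibition (pGI50), total cytostasis (pTGI) or 50% cell kill (pLC50); only values >4.00 reported; mean graph midpoint is the calculated panel mean.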

[2] = Antitumor activity against melanoma cell lines of the NCI60 panel; format: functional; conditions: Homo sapiens; for TGI: read-out: pTGI (converted); in short: as §1
[3] = Antitumor activity against CNS cell lines of the NCI60 panel; format: functional; conditions: Homo sapiens; for TGI: read-out: pTGI (converted); in short: as §1
[4] = Antitumor activity against leukemia cell lines of the NCI60 panel; format: functional; conditions: Homo sapiens; for TGI: read-out: pTGI (converted); in short: as §1
[5] = Antitumor activity against breast cell lines of the NCI60 panel; format: functional; conditions: Homo sapiens; for TGI: read-out: pTGI (converted); in short: as §1
NSCLC = assay: Antitumor activity against NSCLC cell lines of the NCI60 panel; format: functional; conditions: Homo sapiens; for TGI: read-out: pTGI (converted); in short: as §1
[6] = Antitumor activity against ovarian cell lines of the NCI60 panel; format: functional; conditions: Homo sapiens; for TGI: read-out: pTGI (converted); in short: as §1
[7] = Antitumor activity against renal cell lines of the NCI60 panel; format: functional, Homo sapiens; conditions: Homo sapiens, renal; for TGI: read-out: pTGI (converted); in short: as §1
[8] = Antitumor activity against colon cell lines of the NCI60 panel; format: functional; conditions: Homo sapiens; for TGI: read-out: pTGI (converted); in short: as §1

SMILES	GI50 [1] [µM]	TGI [1] [µM]	GI50 [2] [µM]	TGI [2] [µM]	GI50 [3] [µM]	TGI [3] [µM]	GI50 [4] [µM]	TGI [4] [µM]	GI50 [5] [µM]	TGI [5] [µM]	GI50 (NSCLC) [µM]	TGI (NSCLC) [µM]	GI50 [6] [µM]	TGI [6] [µM]	GI50 [7] [µM]	TGI [7] [µM]	GI50 [8] [µM]	TGI [8] [µM]
N=C(N)N/N=C/c1c(-c2cccnc2)nc2sc(Cl)cn12	15.1	28.2	18.2	36.3	15.1	31.6	13.8	42.7	16.6	46.8	20	41.7	15.5	36.3	18.2	35.5	8.51	21.9
Cc1sc2nc(-c3cc([N+](=O)[O-])c(Cl)cc3Cl)c(/C=N/NC(=N)N)n2c1C	9.12	38	5.01	16.2	11.2	67.6	2.09	22.4	7.24	35.5	11	47.9	5.25	24	8.71	–	4.27	29.5
Cc1csc2nc(-c3cc([N+](=O)[O-])c(Cl)cc3Cl)c(/C=N/N=C(N)N)n12	16.6	35.5	16.2	31.6	17.8	34.7	2.51	25.7	15.5	32.4	17	35.5	17	37.2	17	33.1	15.1	33.1
N=C(N)N/N=C/c1c(-c2ccccn2)nc2sc(Cl)cn12	9.33	17.8	7.76	15.1	5.62	11.5	4.37	13.2	8.91	20.9	8.71	18.6	7.08	14.5	7.94	15.1	7.08	15.1
Cc1cn2c(/C=N/NC(=N)N)c(-c3ccncc3)nc2s1	17.4	32.4	19.5	39.8	16.2	30.9	9.77	28.2	34.7	47.9	16.6	33.1	16.6	34.7	23.4	42.7	15.8	34.7
N=C(N)N/N=C/c1c(-c2ccc(Cl)c([N+](=O)[O-])c2)nc2n1CCS2	6.61	20.9	8.32	24	6.92	25.7	3.09	13.2	11.5	27.5	10.5	38.9	9.77	30.9	10	–	6.61	17.4
Cc1sc2nc(-c3ccncc3)c(/C=N/NC(=N)N)n2c1C	55	–	38	83.2	38.9	93.3	30.2	95.5	43.7	91.2	38.9	97.7	53.7	97.7	39.8	89.1	35.5	79.4
N=C(N)N/N=C/c1c(-c2cc([N+](=O)[O-])c(Cl)cc2Cl)nc2n1CCS2	0.813	3.09	0.759	2.51	0.302	9.55	0.339	3.16	0.617	10.5	1.15	2.57	1.32	2.82	1.17	2.88	0.447	2.19
